Measurements as given in ChEMBL document CHEMBL2311366, “MMP inhibition by barbiturate homodimers” (Bioorg Med Chem Lett, 2013).
Calls of active or inactive are those of the source. The calls are words filed in the database; no cut-off is given here.

Experiments:
[1] = biological target: T1, Interstitial collagenase (Homo sapiens) (UniProt P03956); experiment: Inhibition of human recombinant MMP-1 at 10 uM after 45 mins by fluorogenic assay
T1 sequence (whole entry): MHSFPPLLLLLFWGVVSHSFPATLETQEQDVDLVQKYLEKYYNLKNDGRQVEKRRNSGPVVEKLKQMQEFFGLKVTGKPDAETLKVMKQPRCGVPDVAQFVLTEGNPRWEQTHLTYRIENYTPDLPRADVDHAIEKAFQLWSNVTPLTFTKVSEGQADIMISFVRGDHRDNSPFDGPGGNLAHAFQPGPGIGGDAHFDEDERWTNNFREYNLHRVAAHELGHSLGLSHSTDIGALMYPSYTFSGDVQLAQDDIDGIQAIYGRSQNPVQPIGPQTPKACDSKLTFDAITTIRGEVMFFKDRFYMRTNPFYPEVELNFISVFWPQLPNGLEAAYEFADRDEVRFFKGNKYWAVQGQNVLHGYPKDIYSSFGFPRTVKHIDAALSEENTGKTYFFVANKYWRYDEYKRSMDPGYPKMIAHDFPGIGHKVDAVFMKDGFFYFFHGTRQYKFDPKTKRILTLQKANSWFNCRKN

Neutrophil collagenase = Neutrophil collagenase (Homo sapiens, UniProt P22894); experiment: Inhibition of human recombinant MMP-8 after 45 mins by fluorogenic assay
Chain of Neutrophil collagenase (P22894 whole entry): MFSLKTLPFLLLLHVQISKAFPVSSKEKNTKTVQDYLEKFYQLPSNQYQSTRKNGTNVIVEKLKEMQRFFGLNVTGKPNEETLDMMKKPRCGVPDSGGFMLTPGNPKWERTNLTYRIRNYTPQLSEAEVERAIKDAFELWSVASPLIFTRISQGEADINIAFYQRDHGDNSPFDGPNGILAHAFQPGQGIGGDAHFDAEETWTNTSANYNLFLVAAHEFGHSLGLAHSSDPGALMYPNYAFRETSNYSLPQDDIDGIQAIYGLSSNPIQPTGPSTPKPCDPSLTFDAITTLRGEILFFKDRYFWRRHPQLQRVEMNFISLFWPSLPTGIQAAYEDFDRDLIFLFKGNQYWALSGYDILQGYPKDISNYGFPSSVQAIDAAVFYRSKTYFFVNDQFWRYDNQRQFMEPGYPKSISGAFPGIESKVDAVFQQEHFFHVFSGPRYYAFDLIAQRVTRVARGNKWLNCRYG
In short: (§1)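 Human recombinant enzymes in a fluorogenic activity assay. Test concentrations 0.01–10,000 nM, 45 min incubation. IC50 reported as mean SEM of at least three independent experiments.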

Collagenase 3 = Collagenase 3 (Homo sapiens, UniProt P45452); experiment: Inhibition of human recombinant MMP-13 after 45 mins by fluorogenic assay; in short: as §1
[2] = Metabolic stability in human duodenal fluid assessed as compound remaining at 6 hrs; type: ADME; details: read-out: Stability
In short: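 Incubation at 37 °C in simulated human duodenal fluid. Remaining compound was measured by RP HPLC as a function of time.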

| SMILES | inhibition [1] | IC50 (Neutrophil collagenase) | IC50 (Collagenase 3) | remaining at 6 h [2] |
| --- | --- | --- | --- | --- |
| O=C1NC(=O)C(c2ccc(Oc3ccccc3)cc2)(N2CCCN(C(=O)CCCCCCCCCCCCCCCCCCCCC(=O)N3CCCN(C4(c5ccc(Oc6ccccc6)cc5)C(=O)NC(=O)NC4=O)CC3)CC2)C(=O)N1 | inactive | 162 nM | 225 nM | – |
| O=C1NC(=O)C(c2ccc(Oc3ccccc3)cc2)(N2CCCN(C(=O)CCCCCCCCC(=O)N3CCCN(C4(c5ccc(Oc6ccccc6)cc5)C(=O)NC(=O)NC4=O)CC3)CC2)C(=O)N1 | inactive | 91 nM | 106 nM | – |
| O=C1NC(=O)C(c2ccc(Oc3ccccc3)cc2)(N2CCCN(C(=O)CCCC(=O)N3CCCN(C4(c5ccc(Oc6ccccc6)cc5)C(=O)NC(=O)NC4=O)CC3)CC2)C(=O)N1 | inactive | 85 nM | 164 nM | > 50% |
| O=C1NC(=O)C(c2ccc(Oc3ccccc3)cc2)(N2CCCN(C(=O)CCCCCCCC(=O)N3CCCN(C4(c5ccc(Oc6ccccc6)cc5)C(=O)NC(=O)NC4=O)CC3)CC2)C(=O)N1 | inactive | 98 nM | 44 nM | – |
| CCCC(=O)N1CCCN(C2(c3ccc(Oc4ccccc4)cc3)C(=O)NC(=O)NC2=O)CC1 | inactive | – | – | – |
| O=C1NC(=O)C(c2ccc(Oc3ccccc3)cc2)(N2CCCN(C(=O)CCCCCCCCCCCCC(=O)N3CCCN(C4(c5ccc(Oc6ccccc6)cc5)C(=O)NC(=O)NC4=O)CC3)CC2)C(=O)N1 | inactive | 217 nM | 70 nM | – |
| O=C1NC(=O)C(c2ccc(Oc3ccccc3)cc2)(N2CCCN(C(=O)CCCCC(=O)N3CCCN(C4(c5ccc(Oc6ccccc6)cc5)C(=O)NC(=O)NC4=O)CC3)CC2)C(=O)N1 | inactive | 60 nM | 23 nM | – |
| O=C1NC(=O)C(c2ccc(Oc3ccccc3)cc2)(N2CCCN(C(=O)CCCCCCCCCCCCCCC(=O)N3CCCN(C4(c5ccc(Oc6ccccc6)cc5)C(=O)NC(=O)NC4=O)CC3)CC2)C(=O)N1 | inactive | 282 nM | 134 nM | – |
| O=C1NC(=O)C(c2ccc(Oc3ccccc3)cc2)(N2CCCN(C(=O)CCCCCC(=O)N3CCCN(C4(c5ccc(Oc6ccccc6)cc5)C(=O)NC(=O)NC4=O)CC3)CC2)C(=O)N1 | inactive | 117 nM | 648 nM | – |
| O=C1NC(=O)C(c2ccc(Oc3ccccc3)cc2)(N2CCCN(C(=O)CCCCCCCCCCC(=O)N3CCCN(C4(c5ccc(Oc6ccccc6)cc5)C(=O)NC(=O)NC4=O)CC3)CC2)C(=O)N1 | inactive | 125 nM | 104 nM | – |
| CCCCCCCCCCCCCC(=O)N1CCCN(C2(c3ccc(Oc4ccccc4)cc3)C(=O)NC(=O)NC2=O)CC1 | inactive | – | – | – |
| O=C1NC(=O)C(c2ccc(Oc3ccccc3)cc2)(N2CCCN(C(=O)CCC(=O)N3CCCN(C4(c5ccc(Oc6ccccc6)cc5)C(=O)NC(=O)NC4=O)CC3)CC2)C(=O)N1 | inactive | 44 nM | 11 nM | – |
| O=C1NC(=O)C(c2ccc(Oc3ccccc3)cc2)(N2CCCN(C(=O)CCCCCCC(=O)N3CCCN(C4(c5ccc(Oc6ccccc6)cc5)C(=O)NC(=O)NC4=O)CC3)CC2)C(=O)N1 | inactive | 88 nM | 155 nM | – |
| O=C1NC(=O)C(c2ccc(Oc3ccccc3)cc2)(N2CCCN(C(=O)c3ccc(C(=O)N4CCCN(C5(c6ccc(Oc7ccccc7)cc6)C(=O)NC(=O)NC5=O)CC4)cc3)CC2)C(=O)N1 | inactive | 46 nM | 23 nM | – |
